In ChEMBL document CHEMBL1828545, “Synthesis and characterization of novel PUFA esters exhibiting potential anticancer activities: an in vitro study” (Eur J Med Chem, 2011):
Active and inactive are the calls of the source. The rule behind the calls is not given here.

How the values were obtained:
MDA-MB-361 [1] = assay: Modulation of lipid peroxidation in human MDA-MB-361 cells assessed as malondialdehyde production assessed per 10^6 cells at 25 to 100 uM after 24 hrs by thiobarbituric acid assay; assay type: functional
Summary of the method: (§1)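 Cells exposed for 24 h to vehicle or to 25, 50 or 100 µM compound. Malondialdehyde measured spectrophotometrically by thiobarbituric acid assay and expressed as nmol MDA per 10^6 cells. Means ± SD of five experiments.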

HFL1 = assay: Cytotoxicity against human HFL1 cells after 94 hrs by MTT assay; assay type: cell-based; conditions: hfl1, 94 h
Summary of the method: (§2)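 Cells seeded at 5 x 10^5 cells/200 µl/well in 96-well plates, grown in medium with 5% FCS. After 24 h, compounds added at 0–15 µM, with ethanol as vehicle control. Incubated 94 h, then medium replaced. MTT (5 mg/ml) added for 2-3 h at 37 °C and dissolved in DMSO. A620 read in triplicate wells. IC50 taken from the concentration giving 50% loss of viability.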

MDA-MB-361 [2] = assay: Cytotoxicity against human MDA-MB-361 cells after 94 hrs by MTT assay; assay type: functional, cell-based; conditions: MDA-MB-361, 94 h; summary of the method: as §2
HL-60 = assay: Cytotoxicity against human HL60 cells after 94 hrs by MTT assay; assay type: functional, cell-based; conditions: for IC50: HL-60, 94 h; summary of the method: as §2
MDA-MB-361 [3] = assay: Induction of apoptosis in human MDA-MB-361 cells assessed as upregulation of caspase 3 expression at 15 uM after 24 hrs by Western blotting; assay type: functional
Summary of the method: (§3)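 Cells (1 × 10^7/well) grown 24 h in serum-free medium at 37 °C, then treated 24 h, with ethanol as control. Harvested by trypsin and lysed in TNN buffer (50 mM Tris-HCl pH 7.4, NP-40, protease inhibitors). Cytosolic fraction taken from a 10,000 g spin. Protein measured by BCA and equal amounts run on 10% SDS-PAGE. Blotted to nitrocellulose, probed with monoclonal antibodies plus a β-actin reprobe, detected by ECL. Densitometry as mean of triplicates.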

HepG2 [4] = assay: Cytotoxicity against human HepG2 cells after 94 hrs by MTT assay; assay type: functional, cell-based; conditions: HepG2, 94 h; summary of the method: as §2
A549 = assay: Cytotoxicity against human A549 cells after 94 hrs by MTT assay; assay type: functional, cell-based; conditions: for IC50: A549, 94 h; summary of the method: as §2
SK-MEL-1 = assay: Cytotoxicity against human SK-MEL-1 cells after 94 hrs by MTT assay; assay type: functional, cell-based; conditions: for IC50: SK-MEL-1, 94 h; summary of the method: as §2
MDA-MB-361 [5] = assay: Induction of apoptosis in human MDA-MB-361 cells assessed as upregulation of cytochrome c expression at 15 uM after 24 hrs by Western blotting; assay type: functional; summary of the method: as §3
HepG2 [6] = assay: Induction of apoptosis in human HepG2 cells assessed as upregulation of caspase 3 expression at 15 uM after 24 hrs by Western blotting; assay type: functional, cell-based; summary of the method: as §3
HepG2 [7] = assay: Induction of apoptosis in human HepG2 cells assessed as upregulation of cytochrome c expression at 15 uM after 24 hrs by Western blotting; assay type: functional; summary of the method: as §3
HepG2 [8] = assay: Modulation of lipid peroxidation in human HepG2 cells assessed as malondialdehyde production after 24 hrs by thiobarbituric acid assay; assay type: functional, cell-based; summary of the method: as §1

SMILES	Activity (MDA-MB-361 [1])	Activity (HFL1)	IC50 (MDA-MB-361 [2])	growth inhibition (GI) (HL-60)	Activity (MDA-MB-361 [3])	IC50 (HepG2 [4])	growth inhibition (GI) (A549)	IC50 (SK-MEL-1)	Activity (MDA-MB-361 [5])	Activity (HepG2 [6])	Activity (HepG2 [7])	IC50 (HL-60)	IC50 (A549)	growth inhibition (GI) (SK-MEL-1)	Activity (HepG2 [8])
CCCCC/C=C\C/C=C\CCCCCCCC(=O)Oc1ccc(C(C)C)cc1C(C)C	0.25 nmol	Non-toxic	3.2 µM	Active	32.6%	4.1 µM	Active	4.9 µM	35.2%						
CCCCC/C=C\C/C=C\C/C=C\C/C=C\CCCC(=O)Oc1ccc(C(C)C)cc1C(C)C		Toxic	7.5 µM			3.7 µM				inactive	24.7%	4.4 µM	5.3 µM	Active	Dose-dependent effect
CCCCC/C=C\C/C=C\CCCCCCCC(=O)Oc1c(C(C)C)cccc1C(C)C	0.25 nmol	Non-toxic	2.76 µM	Active	33.7%	3.3 µM	Active	4.1 µM	36.6%						
COc1cccc2c1C(=O)c1c(O)c3c(c(O)c1C2=O)C[C@@](O)(C(=O)CO)C[C@@H]3O[C@H]1C[C@H](N)[C@H](O)[C@H](C)O1 [DOXORUBICIN]		Non-toxic	2.03 µM			2.17 µM		3.09 µM				3.14 µM	3.6 µM		
CCCCC/C=C\C/C=C\C/C=C\C/C=C\CCCC(=O)Oc1c(C(C)C)cccc1C(C)C			7.21 µM			3.1 µM				inactive	24.2%	3.9 µM	4.6 µM	Active	Dose-dependent effect
